≈ marks a conversion by molar mass, not a printed value. Calls of active or inactive are those of the source. The calls are words filed in the database; no cut-off is given here.
What was measured:
Arabidopsis thaliana [1] = assay: Inhibition of Arabidopsis thaliana AHAS catalytic subunit using pyruvate as substrate at 10 uM measured after 30 mins by colorimetric method relative to control
Summary of the method: (§1)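 Colorimetric assay in 50 mM potassium phosphate pH 7.0 with 50 mM pyruvate, 1 mM thiamine diphosphate, 10 mM MgCl2 and 10 μM FAD. Incubated 30 min at 37 °C for plant AHAS and 30 °C for fungal AHAS. Acetolactate formed was then quantified.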

Candida albicans [2] = assay: Antifungal activity against Candida albicans SC5314 grown in RPMI 1640 medium incubated for 24 hrs by microdilution method; type: functional; conditions: SC5314, 24 h
Summary of the method: (§2)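 C. albicans standard strain SC5314 and clinical isolates g5 and 17# tested by broth microdilution in YNB or RPMI 1640 medium. Plates incubated at 35 °C for up to 72 h, with visual readings taken at 24 h. MIC taken as the lowest concentration preventing visible growth.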

Candida albicans [3] = assay: Antifungal activity against Candida albicans SC5314 grown in YNB medium incubated for 24 hrs by microdilution method; type: functional; conditions: SC5314, 24 h; summary of the method: as §2
Candida albicans [4] = assay: Antifungal activity against Candida albicans isolate 17 grown in YNB medium incubated for 24 hrs by microdilution method; type: functional; conditions: isolate 17, 24 h; summary of the method: as §2
Mythimna separata = assay: Insecticidal activity against Mythimna separata assessed as larval mortality at 600 mg/l by leaf-dip method; type: functional
Candida albicans [5] = assay: Antifungal activity against Candida albicans isolate g5 grown in RPMI 1640 medium incubated for 24 hrs by microdilution method; type: functional; conditions: isolate g5, 24 h; summary of the method: as §2
Fusarium fujikuroi = assay: Antifungal activity against Gibberella fujikuroi assessed as reduction in growth at 50 mg/l by mycelium growth rate method relative to control; type: functional
Summary of the method: (§3)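 Mycelium growth rate method against S. sclerotiorum, P. capsici, P. piricola, R. cerealis, W. anthracnose and R. bakanae. Each compound tested at 50 mg/L, with chlorothalonil and PTB as controls. Relative inhibitory ratio (%) calculated from mycelial growth.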

Candida albicans [6] = assay: Inhibition of Candida albicans AHAS catalytic subunit at 10 uM using pyruvate as substrate measured after 30 mins by colorimetric method relative to control; summary of the method: as §1
Arabidopsis thaliana [7] = assay: Inhibition of Arabidopsis thaliana AHAS catalytic subunit using pyruvate as substrate at 100 uM measured after 30 mins by colorimetric method relative to control; summary of the method: as §1
Candida albicans [8] = assay: Antifungal activity against Candida albicans isolate g5 grown in YNB medium incubated for 24 hrs by microdilution method; type: functional; conditions: isolate g5, 24 h; summary of the method: as §2
Tobacco mosaic virus [9] = assay: Antiviral activity against Tobacco mosaic virus inoculated in Nicotiana tabacum leaves assessed as passivation by measuring local lesion numbers at 100 mg/l pre-incubated with virus for 30 mins followed by inoculation and measured up to 4 days; type: functional
Summary of the method: (§4)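 Passivation assay: TMV mixed with an equal volume of compound solution for 30 min, then rubbed onto the left half of N. tabacum L. leaves. The right half received virus mixed with solvent as control. Local lesions counted 3–4 days after inoculation. Compounds tested at 500 or 100 mg/L.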

Colletotrichum = assay: Antifungal activity against Colletotrichum (W. anthracnose) assessed as reduction in growth at 50 mg/l by mycelium growth rate method relative to control; type: functional; summary of the method: as §3
[10] = test system: Brassica rapa subsp. oleifera; assay: Herbicidal activity against Brassica campestris L assessed as inhibition of rape root growth at 10 mg/l root growth incubated for 48 hrs relative to control; type: functional
Summary of the method: (§5)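 Rape seeds soaked in distilled water for 4 h, then placed on filter paper wetted with inhibitor solution, 15 seeds per 6-cm dish. Germinated in the dark at 28 °C for 48 h. Mean length of 10 roots per plate measured.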

[11] = test system: Severe acute respiratory syndrome-related coronavirus; assay: Inhibition of SARS coronavirus M protease using AVLQSGFRKK as substrate at 20 uM by FRET assay relative to control
Summary of the method: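 Purified SARS-CoV Mpro assayed by FRET. Protein, compound and substrate were preheated at 37 °C and oscillated. Fluorescence (ex 320/em 405 nm) was read every 5 s for 200 reads.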

Sclerotinia sclerotiorum = assay: Antifungal activity against Sclerotinia sclerotiorum assessed as reduction in growth at 50 mg/l by mycelium growth rate method relative to control; type: functional; summary of the method: as §3
Candida albicans [12] = assay: Antifungal activity against Candida albicans isolate 17 grown in RPMI 1640 medium incubated for 24 hrs by microdilution method; type: functional; conditions: isolate 17, 24 h; summary of the method: as §2
[13] = test system: Brassica rapa subsp. oleifera; assay: Herbicidal activity against Brassica campestris L assessed as inhibition of rape root growth at 100 mg/l root growth incubated for 48 hrs relative to control; type: functional; summary of the method: as §5
Tobacco mosaic virus [14] = assay: Antiviral activity against Tobacco mosaic virus inoculated in Nicotiana tabacum leaves assessed as passivation by measuring local lesion numbers at 500 mg/l pre-incubated with virus for 30 mins followed by inoculation and measured up to 4 days; type: functional; summary of the method: as §4
Phytophthora capsici = assay: Antifungal activity against Phytophthora capsici assessed as reduction in growth at 50 mg/l by mycelium growth rate method relative to control; type: functional; summary of the method: as §3
Ceratobasidium cereale = assay: Antifungal activity against Rhizoctonia cerealis assessed as reduction in growth at 50 mg/l by mycelium growth rate method relative to control; type: functional; summary of the method: as §3
Candida albicans [15] = assay: Inhibition of Candida albicans AHAS catalytic subunit at 100 uM using pyruvate as substrate measured after 30 mins by colorimetric method relative to control; summary of the method: as §1
[16] = test system: Botryosphaeria berengeriana; assay: Antifungal activity against Physalospora pyricola assessed as reduction in growth at 50 mg/l by mycelium growth rate method relative to control; type: functional; summary of the method: as §3

| SMILES | inhibition (Arabidopsis thaliana [1]) [%] | MIC (Candida albicans [2]) [µg/mL] | MIC (Candida albicans [3]) [µg/mL] | MIC (Candida albicans [4]) [µg/mL] | MIC (Candida albicans [5]) [µg/mL] | inhibition at 50 µg/mL (Fusarium fujikuroi) [%] | inhibition (Candida albicans [6]) [%] | inhibition (Arabidopsis thaliana [7]) [%] | MIC (Candida albicans [8]) [µg/mL] | inhibition (Tobacco mosaic virus [9]) | inhibition at 50 µg/mL (Colletotrichum) [%] | inhibition (INH) [10] [%] | inhibition [11] [%] | inhibition at 50 µg/mL (Sclerotinia sclerotiorum) [%] | MIC (Candida albicans [12]) [µg/mL] | inhibition (INH) [13] [%] | inhibition at 500 µg/mL (Tobacco mosaic virus [14]) [%] | inhibition at 50 µg/mL (Phytophthora capsici) [%] | inhibition at 50 µg/mL (Ceratobasidium cereale) [%] | inhibition (Candida albicans [15]) [%] | further results |
| --- | --- | --- | --- | --- | --- | --- | --- | --- | --- | --- | --- | --- | --- | --- | --- | --- | --- | --- | --- | --- | --- |
| COc1nc(OC)nc(Sc2cccc(Br)c2C#N)n1 | 40.3 | > 100 | 12.5 (≈ 35.4 µM) | 6.25 (≈ 17.7 µM) | > 100 | 21.2 | 34.8 | 74.7 | 12.5 (≈ 35.4 µM) | inactive | 47.6 | 0 | 96.3 | 13.9 | > 100 | 14.3 | 0 | 25 | 31 | 71.1 | mortality at 600 µg/mL (Mythimna separata): 75%; inhibition at 50 µg/mL [16]: 73.4% |
| COc1cc(OC)nc(Sc2ccc(C(=O)O)cc2C(=O)O)n1 | 5 | > 100 | > 100 | > 100 | > 100 |  | 8 | 20 | > 100 |  |  | 0 | 0 |  | > 100 | 0 |  |  |  | 24 |  |
| COc1nc(OC)nc(Sc2ccc(Br)cc2C(=O)O)n1 | 12 | > 100 | > 100 | > 100 | > 100 | 6.1 | 59.3 | 19 | > 100 | inactive | 23.8 | 5.2 | 48.8 | 66.7 | > 100 | 55.1 | 0 | 33.3 | 58.3 | 96.7 | mortality at 600 µg/mL (Mythimna separata): 45%; inhibition at 50 µg/mL [16]: 59.4% |
| COc1nc(OC)nc(Oc2cccc(Br)c2)n1 | 6.6 | > 100 | > 100 | > 100 | > 100 | 0 | 10.6 | 60 | > 100 | inactive | 16.7 | 32.5 | 0 | 61.1 | > 100 | 87.4 | 19.5 | 8.3 | 52.4 | 18.3 | inhibition at 50 µg/mL [16]: 40.6% |
| COc1nc(OC)nc(Sc2ccc(C#N)cc2C(F)(F)F)n1 | 0 | > 100 | > 100 | > 100 | > 100 |  | 10.5 | 10 | > 100 |  |  | 0 | 18 |  | > 100 | 5 |  |  |  | 22 |  |
| COc1nc(OC)nc(Sc2ccc(C(=O)O)cc2C(=O)O)n1 | 73.3 | > 100 | > 100 | > 100 | > 100 |  | 15.6 | 81.7 | > 100 |  |  | 8 | 0 |  | > 100 | 20.3 |  |  |  | 58.7 |  |
| CCOc1ccccc1OS(=O)(=O)NC(=O)Nc1nc(OC)cc(OC)n1 [ETHOXYSULFURON] |  | 25 (≈ 62.8 µM) | 0.39 (≈ 0.979 µM) | 0.39 (≈ 0.979 µM) | 25 (≈ 62.8 µM) |  | 96.8 |  | 0.39 (≈ 0.979 µM) |  |  |  |  |  | 50 (≈ 126 µM) |  |  |  |  | 98.7 |  |
| COc1cc(OC)nc(Sc2ccc(C(F)(F)F)cc2C#N)n1 | 28.2 | > 100 | > 100 | > 100 | > 100 |  | 3.6 | 72.3 | > 100 |  |  | 0 | 0 |  | > 100 | 25.8 |  |  |  | 25 |  |
| CNCC(=O)N[C@@H](CO)C(=O)N[C@H]1[C@H](O)[C@@H](O)[C@H](n2ccc(N)nc2=O)O[C@@H]1C(N)=O [NINGNANMYCIN] |  |  |  |  |  |  |  |  |  |  |  |  |  |  |  |  | 56.4 |  |  |  | inhibition at 100 µg/mL (Tobacco mosaic virus [9]): 27.8% |
| NC(=O)c1ncn([C@@H]2O[C@H](CO)[C@@H](O)[C@H]2O)n1 [RIBAVIRIN] |  |  |  |  |  |  |  |  |  |  |  |  |  |  |  |  | 37.6 |  |  |  | inhibition at 100 µg/mL (Tobacco mosaic virus [9]): 11.9% |
| COc1nc(OC)nc(Sc2cc(Cl)ccc2C#N)n1 | 43.6 | > 100 | > 100 | > 100 | > 100 | 30.3 | 0 | 100 | > 100 | inactive | 19 | 34.4 |  | 13.9 | > 100 | 40 | 0 | 41.7 | 40.5 | 26.3 | mortality at 600 µg/mL (Mythimna separata): 25%; inhibition at 50 µg/mL [16]: 37.5% |
| COc1cc(OC)nc(Sc2ccc(C#N)c(C(F)(F)F)c2)n1 | 51.2 | > 100 | > 100 | > 100 | > 100 |  | 18.6 | 86.2 | > 100 |  |  | 4.7 | 85 |  | > 100 | 33.5 |  |  |  | 51.4 |  |
| COc1nc(OC)nc(Sc2ccc(C(F)(F)F)cc2C#N)n1 | 11.5 | > 100 | > 100 | > 100 | > 100 |  | 0 | 15 | > 100 |  |  | 0 | 0 |  | > 100 | 8.5 |  |  |  | 12 |  |
| COc1cc(OC)nc(Sc2cc(C(F)(F)F)ccc2C(=O)O)n1 | 51.8 | > 100 | > 100 | > 100 | > 100 |  | 0 | 85.5 | > 100 |  |  | 24.6 | 0 |  | > 100 | 50 |  |  |  | 31.2 |  |
| COc1cc(OC)nc(Sc2ccc(C(=O)O)c(C(F)(F)F)c2)n1 | 37.7 | > 100 | > 100 | > 100 | > 100 | 30.3 | 2.1 | 77.4 | > 100 | inactive | 14.3 | 0 | 21.7 | 75 | > 100 | 45.2 | 0 | 8.3 | 73.8 | 20.6 | inhibition at 50 µg/mL [16]: 35.9% |

Source: ChEMBL document CHEMBL4390648, “Chemical synthesis, crystal structure, versatile evaluation of their biological activities and molecular simulations of novel pyrithiobac derivatives” (Eur J Med Chem, 2019)
